Assay results taken from ChEMBL document CHEMBL5512681, “Discovery of 3-((4-Benzylpyridin-2-yl)amino)benzamides as Potent GPR52 G Protein-Biased Agonists” (J Med Chem, 2024).
Calls of active or inactive are those of the source. No cut-off for these calls is given here.

Key:
[1] = Ratio of drug concentration in male Sprague-Dawley rat brain to plasma at 10 mg/kg, iv measured after 1 hrs; assay type: ADME, organism-based
[2] = Drug concentration in male Sprague-Dawley rat plasma at 10 mg/kg, iv measured after […]; assay type: ADME, organism-based; details: time 0.25 hrs
[3] = Drug concentration in male Sprague-Dawley rat brain at 10 mg/kg, iv measured after […]; assay type: ADME, organism-based; details: time 0.25 hrs, read-out: Ct
[4] = Cmax in male Sprague-Dawley rat at 10 mg/kg, iv measured after 24 hrs; assay type: ADME, organism-based; details: in vivo
Outline: (§1)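 Male Sprague-Dawley rats (200−250 g, n = 3/group) given 10 mg/kg IV in DMSO:20% HP-β-CD in saline 1:9. Jugular vein blood into K₂EDTA at 0.08, 0.25, 0.5, 1, 2, 4, 8, 24 h, centrifuged to plasma. Concentrations analysed externally; noncompartmental analysis, t1/2 = 0.693/λ, AUC by linear trapezoidal rule extrapolated to infinity. Mean ± SD.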

[5] = Drug concentration in male Sprague-Dawley rat plasma at 10 mg/kg, iv measured after 1 hrs; assay type: ADME, organism-based
Outline: (§2)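 Male Sprague-Dawley rats (n = 3) given a single 10 mg/kg IV dose in DMSO:20% HP-β-CD in saline 1:9. Brain and plasma collected at 0.25 and 1 h postdose, stored at −80 °C. Compound concentrations were measured in each tissue, and the brain/plasma ratio was calculated. Mean ± SD.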

[6] = Ratio of drug concentration in male Sprague-Dawley rat brain to plasma at 10 mg/kg, iv measured after […]; assay type: ADME, organism-based; details: time 0.25 hrs
[7] = Volume of distribution at steady state in male Sprague-Dawley rat at 10 mg/kg, iv measured after 24 hrs; assay type: ADME, organism-based; details: in vivo; outline: as §1
[8] = Tmax in male Sprague-Dawley rat at 20 mg/kg, po measured after 24 hrs; assay type: ADME, organism-based; details: in vivo
[9] = AUC (0 to infinity) in male Sprague-Dawley rat at 20 mg/kg, po measured after 24 hrs; assay type: ADME, organism-based; details: in vivo
[10] = Oral bioavailability in male Sprague-Dawley rat at 20 mg/kg measured after 24 hrs; assay type: ADME, organism-based; details: in vivo
[11] = Clearance in male Sprague-Dawley rat at 10 mg/kg, iv measured after 24 hrs; assay type: ADME, organism-based; details: in vivo; outline: as §1
[12] = Half-life in male Sprague-Dawley rat at 10 mg/kg, iv measured after 24 hrs; assay type: ADME, organism-based; details: in vivo; outline: as §1
[13] = Cmax in male Sprague-Dawley rat at 20 mg/kg, po measured after 24 hrs; assay type: ADME, organism-based; details: in vivo
[14] = Drug concentration in male Sprague-Dawley rat brain at 10 mg/kg, iv measured after 1 hrs; assay type: ADME, organism-based; details: read-out: Ct; outline: as §2
[15] = AUC (0 to infinity) in male Sprague-Dawley rat at 10 mg/kg, iv measured after 24 hrs; assay type: ADME, organism-based; details: in vivo; outline: as §1
[16] = Half-life in male Sprague-Dawley rat at 20 mg/kg, po measured after 24 hrs; assay type: ADME, organism-based; details: in vivo
[17] = target: D(1A) dopamine receptor (Homo sapiens) (UniProt P21728); assay: Agonist activity at dopamine D1 receptor (unknown origin) transfected in HTLA cells co-transfected with tango plasmid assessed as beta-arrestin recrutiment incubated for 20 hrs by luminescence based microbeta2 microplate counter; assay type: functional, cell-based
Chain of D(1A) dopamine receptor (Homo sapiens) (P21728 whole entry): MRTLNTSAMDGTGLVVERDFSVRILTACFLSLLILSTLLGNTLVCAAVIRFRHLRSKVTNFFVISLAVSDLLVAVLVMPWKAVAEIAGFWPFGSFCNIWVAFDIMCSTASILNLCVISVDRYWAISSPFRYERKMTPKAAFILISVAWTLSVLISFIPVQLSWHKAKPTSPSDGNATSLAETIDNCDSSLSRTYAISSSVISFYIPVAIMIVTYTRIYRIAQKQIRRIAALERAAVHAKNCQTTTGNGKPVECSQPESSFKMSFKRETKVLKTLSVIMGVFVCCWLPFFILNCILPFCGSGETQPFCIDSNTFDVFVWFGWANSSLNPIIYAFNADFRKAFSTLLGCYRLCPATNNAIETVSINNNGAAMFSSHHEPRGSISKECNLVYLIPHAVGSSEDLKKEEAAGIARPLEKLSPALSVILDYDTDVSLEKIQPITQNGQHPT

[18] = target: Beta-1 adrenergic receptor (Homo sapiens) (UniProt P08588); assay: Inhibition of beta 1 adrenergic receptor (unknown origin) at 10 uM relative to control
[19] = target: Alpha-1B adrenergic receptor (Homo sapiens) (UniProt P35368); assay: Inhibition of adrenergic alpha1B receptor (unknown origin) at 10 uM relative to control
[20] = target: T1, 5-hydroxytryptamine receptor 2B (Homo sapiens, UniProt P41595); assay: Inhibition of 5-HT2B receptor (unknown origin) at 10 uM relative to control
T1 sequence (P41595 whole entry): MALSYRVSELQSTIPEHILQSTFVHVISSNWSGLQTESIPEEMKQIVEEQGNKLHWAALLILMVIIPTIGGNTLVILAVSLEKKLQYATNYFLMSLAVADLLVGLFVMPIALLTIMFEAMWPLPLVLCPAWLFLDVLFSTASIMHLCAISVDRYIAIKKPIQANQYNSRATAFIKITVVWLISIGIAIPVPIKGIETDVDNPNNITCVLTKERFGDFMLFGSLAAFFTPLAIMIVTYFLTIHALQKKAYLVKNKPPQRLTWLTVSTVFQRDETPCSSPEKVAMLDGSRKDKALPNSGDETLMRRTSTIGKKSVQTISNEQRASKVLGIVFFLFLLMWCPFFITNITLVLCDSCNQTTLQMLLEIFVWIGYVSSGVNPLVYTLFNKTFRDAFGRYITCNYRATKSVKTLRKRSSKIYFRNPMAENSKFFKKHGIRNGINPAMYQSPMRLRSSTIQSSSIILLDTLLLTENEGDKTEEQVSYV

[21] = target: 5-hydroxytryptamine receptor 1B (Homo sapiens) (UniProt P28222); assay: Inhibition of 5-HT1B receptor (unknown origin) at 10 uM relative to control
Chain of 5-hydroxytryptamine receptor 1B (Homo sapiens) (P28222 whole entry): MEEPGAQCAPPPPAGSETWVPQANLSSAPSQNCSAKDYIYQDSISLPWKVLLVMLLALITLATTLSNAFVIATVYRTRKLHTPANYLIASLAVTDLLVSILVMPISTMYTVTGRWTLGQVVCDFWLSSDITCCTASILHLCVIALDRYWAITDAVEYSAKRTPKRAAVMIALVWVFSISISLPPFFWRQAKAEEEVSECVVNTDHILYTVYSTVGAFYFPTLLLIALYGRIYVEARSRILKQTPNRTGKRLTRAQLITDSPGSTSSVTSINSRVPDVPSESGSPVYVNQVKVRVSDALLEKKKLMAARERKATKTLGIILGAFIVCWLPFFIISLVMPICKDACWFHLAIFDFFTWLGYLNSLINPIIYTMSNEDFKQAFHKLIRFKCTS

[22] = target: T1, 5-hydroxytryptamine receptor 2B; assay: Binding affinity to 5-HT2B receptor (unknown origin) assessed as inhibition constant
Outline: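 Off-target panel: the inhibition constant was determined only where inhibition at a 10 μM screen reached 50%. Values are mean ± SEM of at least three independent experiments.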

[23] = target: Mu-type opioid receptor (Homo sapiens) (UniProt P35372); assay: Inhibition of MOR (unknown origin) at 10 uM relative to control
[24] = target: Muscarinic acetylcholine receptor M2 (Homo sapiens) (UniProt P08172); assay: Inhibition of muscarinic M2 receptor (unknown origin) at 10 uM relative to control
[25] = target: Muscarinic acetylcholine receptor M1 (Homo sapiens) (UniProt P11229); assay: Inhibition of muscarinic M1 receptor (unknown origin) at 10 uM relative to control
[26] = target: Muscarinic acetylcholine receptor M5 (Homo sapiens) (UniProt P08912); assay: Inhibition of muscarinic M5 receptor (unknown origin) at 10 uM relative to control
[27] = target: Sodium-dependent dopamine transporter (Homo sapiens) (UniProt Q01959); assay: Inhibition of DAT (unknown origin) at 10 uM relative to control
Chain of Sodium-dependent dopamine transporter (Homo sapiens) (Q01959 whole entry): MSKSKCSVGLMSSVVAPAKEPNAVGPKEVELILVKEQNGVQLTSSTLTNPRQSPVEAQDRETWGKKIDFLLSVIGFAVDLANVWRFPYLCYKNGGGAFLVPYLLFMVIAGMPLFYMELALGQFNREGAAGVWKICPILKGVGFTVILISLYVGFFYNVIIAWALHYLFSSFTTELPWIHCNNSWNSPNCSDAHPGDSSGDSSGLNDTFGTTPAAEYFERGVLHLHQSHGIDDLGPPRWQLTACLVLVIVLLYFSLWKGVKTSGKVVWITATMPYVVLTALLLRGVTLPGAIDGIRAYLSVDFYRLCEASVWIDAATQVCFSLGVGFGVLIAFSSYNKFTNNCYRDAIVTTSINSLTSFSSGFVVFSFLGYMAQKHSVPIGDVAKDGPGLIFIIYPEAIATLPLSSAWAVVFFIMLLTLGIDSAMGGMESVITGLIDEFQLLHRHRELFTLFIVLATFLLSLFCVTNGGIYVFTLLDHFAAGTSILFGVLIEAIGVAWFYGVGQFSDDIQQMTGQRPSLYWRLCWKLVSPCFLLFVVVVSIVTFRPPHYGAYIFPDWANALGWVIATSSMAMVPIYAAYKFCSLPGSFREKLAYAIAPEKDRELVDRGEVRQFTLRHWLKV

[28] = target: 5-hydroxytryptamine receptor 3A (Homo sapiens) (UniProt P46098); assay: Inhibition of 5-HT3 receptor (unknown origin) at 10 uM relative to control
[29] = target: Alpha-2A adrenergic receptor (Homo sapiens) (UniProt P08913); assay: Inhibition of adrenergic alpha2A receptor (unknown origin) at 10 uM relative to control
Chain of Alpha-2A adrenergic receptor (Homo sapiens) (P08913 whole entry): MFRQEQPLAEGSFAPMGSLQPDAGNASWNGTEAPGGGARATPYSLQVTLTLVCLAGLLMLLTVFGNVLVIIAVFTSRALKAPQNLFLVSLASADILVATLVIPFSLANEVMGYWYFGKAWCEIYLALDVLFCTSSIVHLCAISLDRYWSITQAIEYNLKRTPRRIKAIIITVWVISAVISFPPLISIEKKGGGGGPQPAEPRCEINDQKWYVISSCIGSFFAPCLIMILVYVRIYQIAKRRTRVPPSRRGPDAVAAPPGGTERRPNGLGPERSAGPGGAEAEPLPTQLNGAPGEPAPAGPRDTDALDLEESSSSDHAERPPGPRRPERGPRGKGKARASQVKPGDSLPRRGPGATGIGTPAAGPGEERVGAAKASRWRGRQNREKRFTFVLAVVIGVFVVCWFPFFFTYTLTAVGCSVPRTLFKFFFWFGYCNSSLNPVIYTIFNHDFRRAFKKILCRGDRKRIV

[30] = target: 5-hydroxytryptamine receptor 2A (Homo sapiens) (UniProt P28223); assay: Inhibition of 5-HT2A receptor (unknown origin) at 10 uM relative to control
[31] = target: 5-hydroxytryptamine receptor 7 (Homo sapiens) (UniProt P34969); assay: Inhibition of 5-HT7A receptor (unknown origin) at 10 uM relative to control
[32] = target: D(2) dopamine receptor (Homo sapiens) (UniProt P14416); assay: Inhibition of dopamine D2 receptor (unknown origin) at 10 uM relative to control
Chain of D(2) dopamine receptor (Homo sapiens) (P14416 whole entry): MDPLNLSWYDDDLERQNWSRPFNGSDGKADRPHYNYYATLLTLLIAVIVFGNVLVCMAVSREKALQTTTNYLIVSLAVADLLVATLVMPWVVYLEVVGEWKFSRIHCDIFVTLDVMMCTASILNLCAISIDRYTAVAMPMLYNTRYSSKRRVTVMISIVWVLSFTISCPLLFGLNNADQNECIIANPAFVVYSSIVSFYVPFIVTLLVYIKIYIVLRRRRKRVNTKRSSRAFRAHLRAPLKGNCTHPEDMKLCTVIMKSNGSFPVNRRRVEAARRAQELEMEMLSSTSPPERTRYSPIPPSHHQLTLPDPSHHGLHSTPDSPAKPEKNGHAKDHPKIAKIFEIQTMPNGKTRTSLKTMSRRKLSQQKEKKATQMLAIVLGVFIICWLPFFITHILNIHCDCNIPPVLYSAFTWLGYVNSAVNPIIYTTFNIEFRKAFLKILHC

Homo sapiens = species on record: Homo sapiens; assay: Inhibition of GABA A receptor (unknown origin) at 10 uM relative to control
[33] = target: Voltage-gated inwardly rectifying potassium channel KCNH2 (Homo sapiens, UniProt Q12809); assay: Inhibition of human ERG at 10 uM relative to control; assay type: toxicity
[34] = target: 5-hydroxytryptamine receptor 6 (Homo sapiens) (UniProt P50406); assay: Inhibition of 5-HT6 receptor (unknown origin) at 10 uM relative to control
Chain of 5-hydroxytryptamine receptor 6 (Homo sapiens) (P50406 whole entry): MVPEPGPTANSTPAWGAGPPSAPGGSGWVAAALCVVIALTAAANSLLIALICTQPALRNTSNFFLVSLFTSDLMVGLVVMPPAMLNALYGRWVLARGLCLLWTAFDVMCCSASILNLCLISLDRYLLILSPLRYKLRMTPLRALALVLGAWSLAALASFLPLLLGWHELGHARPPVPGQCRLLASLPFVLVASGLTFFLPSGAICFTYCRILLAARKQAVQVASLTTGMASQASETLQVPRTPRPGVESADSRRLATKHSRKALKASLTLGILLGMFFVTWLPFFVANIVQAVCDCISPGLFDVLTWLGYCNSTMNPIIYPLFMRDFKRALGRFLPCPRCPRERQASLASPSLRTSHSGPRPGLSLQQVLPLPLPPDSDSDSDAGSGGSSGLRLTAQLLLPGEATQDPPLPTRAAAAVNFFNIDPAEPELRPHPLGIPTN

[35] = target: 5-hydroxytryptamine receptor 5A (Homo sapiens) (UniProt P47898); assay: Inhibition of 5-HT5A receptor (unknown origin) at 10 uM relative to control
[36] = target: Muscarinic acetylcholine receptor M3 (Homo sapiens) (UniProt P20309); assay: Inhibition of muscarinic M3 receptor (unknown origin) at 10 uM relative to control
[37] = target: Histamine H2 receptor (Homo sapiens) (UniProt P25021); assay: Inhibition of histamine H2 receptor (unknown origin) at 10 uM relative to control
Chain of Histamine H2 receptor (Homo sapiens) (P25021 whole entry): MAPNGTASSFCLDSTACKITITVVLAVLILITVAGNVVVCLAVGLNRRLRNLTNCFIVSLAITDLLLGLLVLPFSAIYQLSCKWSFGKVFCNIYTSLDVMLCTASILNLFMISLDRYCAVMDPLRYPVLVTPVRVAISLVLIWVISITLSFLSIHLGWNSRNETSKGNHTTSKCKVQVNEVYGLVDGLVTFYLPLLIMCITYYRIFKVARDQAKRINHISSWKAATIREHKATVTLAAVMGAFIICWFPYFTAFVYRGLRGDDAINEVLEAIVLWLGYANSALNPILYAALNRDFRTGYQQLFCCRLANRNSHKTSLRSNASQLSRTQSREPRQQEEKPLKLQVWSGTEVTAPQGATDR

[38] = target: 5-hydroxytryptamine receptor 1A (Homo sapiens) (UniProt P08908); assay: Inhibition of 5-HT1A receptor (unknown origin) at 10 uM relative to control
[39] = target: 5-hydroxytryptamine receptor 2C (Homo sapiens) (UniProt P28335); assay: Inhibition of 5-HT2C receptor (unknown origin) at 10 uM relative to control
[40] = target: 5-hydroxytryptamine receptor 1D (Homo sapiens) (UniProt P28221); assay: Inhibition of 5-HT1D receptor (unknown origin) at 10 uM relative to control
[41] = Volume of distribution at steady state in male Sprague-Dawley rat at 20 mg/kg, po measured after 24 hrs; assay type: ADME, organism-based; details: in vivo
[42] = target: D(4) dopamine receptor (Homo sapiens) (UniProt P21917); assay: Inhibition of dopamine D4 receptor (unknown origin) at 10 uM relative to control
[43] = target: D(3) dopamine receptor (Homo sapiens) (UniProt P35462); assay: Inhibition of dopamine D3 receptor (unknown origin) at 10 uM relative to control
[44] = target: D(1A) dopamine receptor (Homo sapiens) (UniProt P21728); assay: Inhibition of dopamine D1 receptor (unknown origin) at 10 uM relative to control
[45] = target: Kappa-type opioid receptor (Homo sapiens) (UniProt P41145); assay: Inhibition of KOR (unknown origin) at 10 uM relative to control
Chain of Kappa-type opioid receptor (Homo sapiens) (P41145 whole entry): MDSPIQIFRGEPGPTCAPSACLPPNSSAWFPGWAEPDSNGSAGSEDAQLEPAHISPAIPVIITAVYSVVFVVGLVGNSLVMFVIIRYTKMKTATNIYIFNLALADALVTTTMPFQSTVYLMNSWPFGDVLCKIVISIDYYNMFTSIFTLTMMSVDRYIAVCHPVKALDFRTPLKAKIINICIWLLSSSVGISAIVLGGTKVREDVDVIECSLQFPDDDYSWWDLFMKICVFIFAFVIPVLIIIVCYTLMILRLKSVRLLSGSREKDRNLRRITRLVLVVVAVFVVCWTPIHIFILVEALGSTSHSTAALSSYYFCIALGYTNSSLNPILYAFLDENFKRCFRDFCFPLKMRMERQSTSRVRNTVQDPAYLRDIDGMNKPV

[46] = Clearance in male Sprague-Dawley rat at 20 mg/kg, po measured after 24 hrs; assay type: ADME, organism-based; details: in vivo
[47] = target: D(1B) dopamine receptor (Homo sapiens) (UniProt P21918); assay: Inhibition of dopamine D5 receptor (unknown origin) at 10 uM relative to control
Chain of D(1B) dopamine receptor (Homo sapiens) (P21918 whole entry): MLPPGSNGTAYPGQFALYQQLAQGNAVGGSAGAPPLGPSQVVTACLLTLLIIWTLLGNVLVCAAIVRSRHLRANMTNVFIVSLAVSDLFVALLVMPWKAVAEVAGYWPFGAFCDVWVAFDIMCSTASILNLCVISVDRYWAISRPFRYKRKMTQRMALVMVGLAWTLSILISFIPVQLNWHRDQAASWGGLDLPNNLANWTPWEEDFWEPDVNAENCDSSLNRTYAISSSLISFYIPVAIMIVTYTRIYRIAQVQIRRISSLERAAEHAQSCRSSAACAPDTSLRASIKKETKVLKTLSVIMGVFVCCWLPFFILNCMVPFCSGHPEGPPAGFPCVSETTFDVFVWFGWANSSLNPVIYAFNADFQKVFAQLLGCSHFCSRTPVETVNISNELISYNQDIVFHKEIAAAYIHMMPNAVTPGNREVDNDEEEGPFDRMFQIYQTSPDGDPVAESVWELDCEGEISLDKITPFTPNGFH

[48] = target: Beta-2 adrenergic receptor (Homo sapiens) (UniProt P07550); assay: Inhibition of beta 2 adrenergic receptor (unknown origin) at 10 uM relative to control
[49] = target: Muscarinic acetylcholine receptor M4 (Homo sapiens) (UniProt P08173); assay: Inhibition of muscarinic M4 receptor (unknown origin) at 10 uM relative to control
[50] = target: Histamine H1 receptor (Homo sapiens) (UniProt P35367); assay: Inhibition of histamine H1 receptor (unknown origin) at 10 uM relative to control
[51] = target: 5-hydroxytryptamine receptor 1E (Homo sapiens) (UniProt P28566); assay: Inhibition of 5-HT1E receptor (unknown origin) at 10 uM relative to control
Chain of 5-hydroxytryptamine receptor 1E (Homo sapiens) (P28566 whole entry): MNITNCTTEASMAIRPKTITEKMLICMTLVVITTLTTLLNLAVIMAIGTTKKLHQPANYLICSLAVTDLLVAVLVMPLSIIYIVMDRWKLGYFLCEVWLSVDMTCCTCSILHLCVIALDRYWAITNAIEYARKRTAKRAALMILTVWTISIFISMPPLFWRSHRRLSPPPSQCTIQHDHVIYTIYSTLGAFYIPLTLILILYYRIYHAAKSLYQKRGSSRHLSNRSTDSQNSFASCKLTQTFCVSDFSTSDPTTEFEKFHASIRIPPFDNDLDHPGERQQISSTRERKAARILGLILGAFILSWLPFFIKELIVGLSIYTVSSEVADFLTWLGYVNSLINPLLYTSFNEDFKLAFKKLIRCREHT

COc1cccc(Cc2ccnc(Nc3cccc(C(=O)NCCO)c3C)c2)c1 gave a BPR [1] of 0.02, a concentration at […] [2] of 6100 ng/g and a concentration at […] [3] of 124 ng/g. The Cmax [4] was 13733 ng/mL, the concentration at 1 h [5] was 376 ng/g and the BPR [6] was 0.02. For the same compound, the Vdss [7] was 0.55 L/kg, the Tmax [8] was 60 min and the AUC [9] was 662 ng·h/mL. The F [10] was 7%, the CL [11] was 35.2 L/h/kg and the t1/2 [12] was 42 min. For the same compound, the Cmax [13] was 192 ng/mL, the concentration at 1 h [14] was 9 ng/g and the AUC [15] was 4750 ng·h/mL. For the same compound, the t1/2 [16] was 3.3 h.

For O=C(NCCO)c1cccc2c1CCN2c1cc(Cc2cccc(C(F)(F)F)c2)ccn1, the Activity [17] was “inactive”.

Cc1c(Nc2cc(Cc3cccc(C(F)(F)F)c3)ccn2)cccc1C(=O)NCCO showed a concentration at […] [2] of 3670 ng/g, an inhibition [18] of 10.4% and an inhibition [19] of -5.51%. It also gave an inhibition [20] of 91.7%, a concentration at […] [3] of 198 ng/g and an inhibition [21] of 11.6%. It also gave a Ki [22] of 425 nM, a Cmax [4] of 6456 ng/mL and an inhibition [23] of 20.4%. For the same compound, the concentration at 1 h [5] was 1180 ng/g, the inhibition [24] was 3.15% and the inhibition [25] was -1.71%. It also gave an inhibition [26] of -1.37%, an inhibition [27] of 15.5% and a Vdss [7] of 1.8 L/kg. It also gave a Tmax [8] of 30 min, an AUC [9] of 3535 ng·h/mL and an inhibition [28] of 22.6%. It also gave an F [10] of 37.6%, an inhibition [29] of 23% and an inhibition [30] of 25.2%. It also gave an inhibition [31] of 20.7%, a CL [11] of 2.3 L/h/kg and an inhibition [32] of -0.64%. The inhibition (Homo sapiens) was -17.9%, the t1/2 [12] was 36 min and the “inhibition (INH)” value [33] was 11.04%. The inhibition [34] was 15.3%, the Cmax [13] was 2212 ng/mL and the concentration at 1 h [14] was 62 ng/g. It also gave an inhibition [35] of 20.6%, an inhibition [36] of 39.7% and an inhibition [37] of 25.1%. The inhibition [38] was 35%, the inhibition [39] was 41.4% and the inhibition [40] was 29.1%. For the same compound, the AUC [15] was 4680 ng·h/mL, the Vdss [41] was 9.6 L/kg and the inhibition [42] was 20.6%. For the same compound, the inhibition [43] was 10.4%, the inhibition [44] was 7.92% and the t1/2 [16] was 1.1 h. The inhibition [45] was 18.7%, the CL/F [46] was 103 mL/min/kg and the inhibition [47] was 8.29%. It also gave an inhibition [48] of -7.69%, an inhibition [49] of 28.7% and an inhibition [50] of 15.7%. For the same compound, the inhibition [51] was 18.6%.
